The values below come from ChEMBL document CHEMBL4196224, “Novel Hypoxia-Inducible Factor 1α (HIF-1α) Inhibitors for Angiogenesis-Related Ocular Diseases: Discovery of a Novel Scaffold via Ring-Truncation Strategy” (J Med Chem, 2018).

Series [1] deals with T1, Hypoxia-inducible factor 1-alpha (Homo sapiens, UniProt Q16665). The experiment in a line: Inhibition of HIF-1alpha in human HRE-A549 cells pre-incubated for 1 hr before exposure to hypoxia for 24 hrs by HRE-luciferase reporter gene assay. The class given is cell-based. In a few lines: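 A549 cells stably carrying an HRE-luciferase reporter (G418 600 μg/mL selection), kept in DMEM/10% FBS and grown to 80-90% confluence. Serum withdrawn overnight, compound added 1 h before 24 h hypoxia (1% O2, 5% CO2, 94% N2, 37 °C). Luciferase read by luminometer. IC50 is the mean of three independent experiments with standard error.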
On the technique in general: A reporter such as luciferase makes a cellular process visible.
Target sequence in this assay (Q16665 whole entry): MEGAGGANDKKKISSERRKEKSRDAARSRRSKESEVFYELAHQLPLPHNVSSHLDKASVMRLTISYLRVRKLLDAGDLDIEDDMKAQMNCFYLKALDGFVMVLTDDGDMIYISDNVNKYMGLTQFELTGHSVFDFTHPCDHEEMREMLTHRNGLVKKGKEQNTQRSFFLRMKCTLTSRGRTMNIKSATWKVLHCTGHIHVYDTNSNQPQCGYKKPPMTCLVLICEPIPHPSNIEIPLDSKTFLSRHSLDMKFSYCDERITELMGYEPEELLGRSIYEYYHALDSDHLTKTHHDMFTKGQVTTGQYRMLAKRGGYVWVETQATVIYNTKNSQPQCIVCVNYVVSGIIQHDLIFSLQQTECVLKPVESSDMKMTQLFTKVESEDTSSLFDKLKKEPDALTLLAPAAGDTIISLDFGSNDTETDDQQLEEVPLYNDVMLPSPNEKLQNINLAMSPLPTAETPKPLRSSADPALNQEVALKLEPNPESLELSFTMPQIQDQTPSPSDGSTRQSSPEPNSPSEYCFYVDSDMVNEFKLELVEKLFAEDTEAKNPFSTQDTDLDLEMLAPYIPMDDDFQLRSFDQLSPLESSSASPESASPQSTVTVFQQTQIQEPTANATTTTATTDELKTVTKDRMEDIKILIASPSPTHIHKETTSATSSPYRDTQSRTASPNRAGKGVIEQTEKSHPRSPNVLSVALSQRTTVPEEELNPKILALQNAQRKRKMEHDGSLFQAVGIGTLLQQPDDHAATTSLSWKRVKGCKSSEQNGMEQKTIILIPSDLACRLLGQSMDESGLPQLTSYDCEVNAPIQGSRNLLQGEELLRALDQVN

Series [2] has as its system HUVEC. The experiment in a line: Antiangiogenic activity in HUVEC exposed to human HeLa cells derived conditioned media assessed as inhibition of hypoxia-induced cell migration at 100 nM incubated for 4 hrs by H and E staining based inverted phase contrast microscopy. It counts as functional. In a few lines: (§1)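 Conditioned medium from RPE or HeLa cells grown in M199 with 1% FBS under hypoxia ± compound, passed through a 3 kDa cut-off filter. Proliferation: 5 x 10^3 endothelial cells on gelatin, 24 h, then CM 24 h; [3H]-thymidine incorporation, DNA solubilized in 0.2 N NaOH/0.1% SDS, scintillation counting. Migration: 1 x 10^5 cells in Transwell upper well over CM, 4 h, H&E stain, migrated cells counted. Tube formation: 2 x 10^5 cells on Matrigel in CM, 20 h, tube length measured in 5 random fields (x100).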

For series [3], the system named is HUVEC. Kind of series: Antiangiogenic activity in HUVEC exposed to human HeLa cells derived conditioned media assessed as inhibition of hypoxia-induced [3H]-thymidine incorporation at 100 nM incubated for 24 hrs by liquid scintillation counting assay. The class given is functional, cell-based. Summed up: as §1
Series [4] deals with Mus musculus. Kind of series: Suppression of hypoxia-mediated retinal neovascularization in mouse model of oxygen-induced retinopathy assessed as reduction in retinal neovascular tufts at 100 nM dosed via intravitreal route. The class given is functional, organism-based. In a few lines: (§2)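 Newborn mice held in 75% ± 0.5% O2 from P7 to P12. Intravitreal injection of compound or PBS at P14 (n = 6). Retinas whole-mounted at P17 and stained with isolectin B4-594. Neovascular tuft area per retina measured by image analysis; mean ± SEM.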

Series [5] has as its system Mus musculus. The experiment in a line: Suppression of hypoxia-mediated retinal neovascularization in mouse model of oxygen-induced retinopathy assessed as reduction in retinal neovascular tufts at 1 uM dosed via intravitreal route. The class given is functional, organism-based. Summed up: as §2
Series [6] can be described thus: Aqueous solubility of the compound in DPBS incubated for 24 hrs by LC/MS/MS method relative to SH-1242. It counts as physicochemical. The conditions noted are these: buffer.
Series [7] relates to HUVEC. The experiment in a line: Antiangiogenic activity in HUVEC exposed to human HeLa cells derived conditioned media assessed as inhibition of hypoxia-induced cell tube formation at 100 nM incubated for 20 hrs. It counts as functional, cell-based. In a few lines:
as §1

The test system of series [8] is Mus musculus. The experiment in a line: Suppression of hypoxia-mediated retinal neovascularization in mouse model of oxygen-induced retinopathy assessed as reduction in retinal neovascular tufts at 100 nM dosed via intravitreal route relative to SH-1242. The class given is functional, organism-based. In a few lines:
as §2

The target of series [9] is T1, Hypoxia-inducible factor 1-alpha. The experiment in a line: Induction of HIF-1alpha destabilization in human HCT116 cells under hypoxic conditions assessed as reduction in hypoxia-induced VEGFA mRNA expression at 100 nM.
Target sequence in this assay (Q16665 whole entry, looked up): as the sequence (Q16665 whole entry) above
For series [10], the species on record is Homo sapiens. The experiment in a line: Antiangiogenic activity in HRMEC exposed to human RPE cells derived conditioned media assessed as inhibition of hypoxia-induced cell migration at 100 nM incubated for 4 hrs by H and E staining based inverted phase contrast microscopy. It counts as functional. Summed up: as §1
For series [11], the target named is T1, Hypoxia-inducible factor 1-alpha. Kind of series: Inhibition of HIF-1alpha in human A549 cell lysates assessed as reduction in Hsp90 and HIF-1alpha interaction at 1.25 uM in presence of ATP for 30 mins at 37 degC by immunoprecipitation and immunoblotting assay. Summed up:
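Lysate from A549 cells exposed to 100 μM CoCl2 for 5 h, incubated with compound ± 20 mM ATP for 30 min at 37 °C. HIF-1α immunoprecipitated overnight at 4 °C, then protein G-agarose 2 h at 4 °C. Complex boiled in Laemmli buffer, run on 6% SDS-PAGE, blotted for HSP90.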
(In western blotting, separated proteins are transferred to a membrane and probed.)
Target sequence in this assay (Q16665 whole entry, looked up): as the sequence (Q16665 whole entry) above

Series [12] has the same target. Kind of series: Induction of HIF-1alpha destabilization in human HCT116 cells under hypoxic conditions at 100 nM by Western blot method.
Target sequence in this assay (Q16665 whole entry, looked up): as the sequence (Q16665 whole entry) above
The target is the same in series [13]. Kind of series: Induction of HIF-1alpha destabilization in human HCT116 cells under hypoxic conditions assessed as reduction in hypoxia-induced VEGF production at 100 nM by ELISA. On the technique in general: An ELISA detects its analyte on a solid surface through an enzyme-linked reagent.
Target sequence in this assay (Q16665 whole entry, looked up): as the sequence (Q16665 whole entry) above
The species named for series [14] is Homo sapiens. The experiment in a line: Antiangiogenic activity in HRMEC exposed to human RPE cells derived conditioned media assessed as inhibition of hypoxia-induced [3H]-thymidine incorporation at 100 nM incubated for 24 hrs by liquid scintillation counting assay. It counts as functional. In a few lines: as §1
The species named for series [15] is Homo sapiens. Kind of series: Antiangiogenic activity in HRMEC exposed to human RPE cells derived conditioned media assessed as inhibition of hypoxia-induced tube formation at 100 nM incubated for 20 hrs. It counts as functional. Summed up: as §1

The structures appear in SMILES notation. Calls of active or inactive are those of the source.

Turning to `COc1ccc(CC(O)c2ccc3c(c2OC)C=CC(C)(C)O3)cc1OC` (stereo unspecified), the IC50 – broadly, the point on the concentration scale where inhibition reaches its midpoint – in series [1] came to 8880 nM.

On to `C=CCC(C(=O)c1ccc2c(c1OC)C=CC(C)(C)O2)c1ccc(OC)c(OC)c1` (stereo unspecified), for which, in series [1], 8450 nM corresponded to half-maximal inhibition (IC50).

As for `COc1ccc(C(C)C(=O)c2ccc(N3CCCCC3)cc2OC)cc1OC` (racemic), the outcome in series [2], in series [3], in series [4], in [5] and in series [7] was Active. Further, the “fold change (FC)” value in [6] came out at 93.

`COc1ccc(C(Cc2ccccc2)C(=O)c2ccc3c(c2OC)C=CC(C)(C)O3)cc1OC` (stereo unspecified): the IC50 in series [1] was 12000 nM.

In the case of `COc1ccc(C(C)C(=O)c2ccc(N(C)C)cc2OC)cc1OC` (racemic), the IC50 in series [1] is over 15000 nM.

The compound `COc1ccccc1CC(=O)c1ccc2c(c1OC)C=CC(C)(C)O2` registered an IC50 in [1] of 3210 nM.

As for `COc1cccc(CC(=O)c2ccc3c(c2OC)C=CC(C)(C)O3)c1`, 820 nM corresponded to half-maximal inhibition in [1] (IC50).

In the case of `COc1ccc(CC(=O)c2ccc3c(c2OC)C=CC(C)(C)O3)cc1`, the IC50 in series [1] was 6210 nM.

In turn, `COc1c(C(=O)Cc2ccc(Cl)c(Cl)c2)ccc2c1C=CC(C)(C)O2` registered an IC50 in series [1] of 2880 nM.

`COc1c(C(=O)Cc2ccc3c(c2)OCCO3)ccc2c1C=CC(C)(C)O2` came in with a half-inhibitory concentration (IC50) in [1] of 1330 nM.

`CCN(C(=O)c1ccc2c(c1OC)C=CC(C)(C)O2)c1ccc(OC)c(OC)c1`: in series [1], half-maximal inhibition (IC50) was put at 5250 nM.

In series [1], `COc1ccc(C(C)C(=O)c2ccc3c(c2OC)C=CC(C)(C)O3)cc1OC` (racemic) came in with an IC50 of 1360 nM.

Compound `COc1c(C(=O)Cc2ccccc2)ccc2c1C=CC(C)(C)O2` returned a half-inhibitory concentration (IC50) in [1] of 880 nM.

For the compound `COc1c(C(=O)Cc2ccccc2F)ccc2c1C=CC(C)(C)O2`, it took 100 nM to reach half-maximal inhibition in [1] (IC50).

`COc1c(C(=O)Cc2ccc(F)c(F)c2)ccc2c1C=CC(C)(C)O2` came in with an IC50 in series [1] of 1270 nM.

Turning to `COc1ccc(C(C)C(=O)c2ccc(NCc3ccc(C#N)cc3)cc2OC)cc1OC` (racemic), the result in series [8], in series [9], in [10], in series [2], in series [12] and in [3] was Active. The outcome in series [13], in series [14], in series [7] and in series [15] was Active. Further, in series [11], the inhibition result is “Active”. Further, in [6], the “fold change (FC)” value was 17.

As for `COc1c(C(=O)Cc2ccc3c(c2)OCO3)ccc2c1C=CC(C)(C)O2`, half-maximal inhibition in [1] (IC50) was put at 3410 nM.

For `COc1c(C(=O)Cc2ccccc2O)ccc2c1C=CC(C)(C)O2`, inhibition in series [1] was half-maximal at 940 nM (IC50).

With `COc1c(C(=O)Cc2cccc(O)c2)ccc2c1C=CC(C)(C)O2`, the IC50 in [1] is 1440 nM.

The compound `COc1ccc(CC(OC(C)=O)c2ccc3c(c2OC)C=CC(C)(C)O3)cc1OC` (stereo unspecified) had an IC50 in series [1] of 3040 nM.

Compound `COc1ccc(C(=O)C(C)c2ccc(OC)c(OC)c2)c(OC)c1` (racemic) showed an IC50 in series [1] of over 15000 nM.

For `COc1ccc([C@@H](C)C(=O)c2ccc(NCc3ccc(C#N)cc3)cc2OC)cc1OC`, in series [4], the outcome was Active.

As for `COc1c(C(=O)Cc2ccc(O)cc2)ccc2c1C=CC(C)(C)O2`, the IC50 in [1] came to 790 nM.

The compound `COc1ccc(C(C)C(=O)c2ccc(O)cc2OC)cc1OC` (racemic) returned an IC50 in series [1] of over 15000 nM.

As to `COc1ccc(CC(=O)c2ccc3c(c2OC)C=CC(C)(C)O3)cc1OC`, the outcome in series [4] and in series [5] was Active. This compound also returned an IC50 in series [1] of 2150 nM.

As to `COc1c(C(=O)Cc2cccc(F)c2)ccc2c1C=CC(C)(C)O2`, the midpoint of inhibition in series [1], the IC50, lay at 360 nM.

`COc1ccc([C@H](C)C(=O)c2ccc(NCc3ccc(C#N)cc3)cc2OC)cc1OC`: the outcome in series [4] was Active.

Take `COc1ccc(N(C)C(=O)c2ccc3c(c2OC)C=CC(C)(C)O3)cc1OC`: the midpoint of inhibition in series [1], the IC50, lay at 3150 nM.

In series [1], `COc1ccc(N(Cc2ccccc2)C(=O)c2ccc3c(c2OC)C=CC(C)(C)O3)cc1OC` yielded an IC50 of 10800 nM.

In [1], `COc1ccc(C(C)C(=O)c2ccc(N3CCCC3)cc2)cc1OC` (racemic) registered an IC50 of 2610 nM.

Compound `COc1ccc(C(F)C(=O)c2ccc3c(c2OC)C=CC(C)(C)O3)cc1OC` (stereo unspecified) registered an IC50 in series [1] of 6350 nM.

On to `COc1c(C(=O)Cc2ccc(F)cc2)ccc2c1C=CC(C)(C)O2`, for which the IC50 in [1] was determined as 1020 nM.

For `COc1ccc(NC(=O)c2ccc3c(c2OC)C=CC(C)(C)O3)cc1OC`, the midpoint of inhibition in series [1], the IC50, lay at 2040 nM.
